Experimental data as given in ChEMBL document CHEMBL2034820, “Discovery, synthesis, and biological evaluation of novel pyrrole derivatives as highly selective potassium-competitive acid blockers” (Bioorg Med Chem, 2012).
The source made the active and inactive calls. The calls are words filed in the database; no cut-off is given here.

Columns and labels:
[1] = Inhibition of H+/K+ATPase in pig gastric microsomes assessed as liberation of inorganic phosphate from ATP hydrolysis after 30 mins; parameters: species or system Sus scrofa, Stomach, Microsome
Outline: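 Porcine gastric mucosal microsomes (Ficoll-interface fraction, stored at -80 C) in 50 mmol/L HEPES-Tris pH 6.5 with 5 mmol/L MgCl2, valinomycin, ±10 mmol/L KCl. Preincubated with compound at 37 C for 30 min, then started by adding 2 mmol/L ATP solution. Stopped with malachite green; Pi read at 620 nm. K+-dependent activity from ± K+ difference; IC50 by sigmoidal dose-response fit.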

[2] = tested on: Rattus norvegicus; test: Inhibition of histamine-induced gastric acid secretion in Jcl:Sprague-Dawley rat at 10 mg/kg, iv administered 3 mins before histamine challenge measured after 3 hrs relative to control; format: functional; conditions: Stomach
Outline: (§1)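 Seven-week-old male SD rats, fasted 24 h with free water, anesthetized with urethane 1.2 g/kg ip and pylorus-ligated. Drug or vehicle given iv just after ligation; histamine 2HCl 30 mg/kg sc 3 min later. After 3 h, gastric contents were centrifuged and titrated to pH 7.0 with 0.1 mol/L NaOH. Total 3 h acid output compared with vehicle.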

[3] = tested on: Rattus norvegicus; test: Inhibition of histamine-induced gastric acid secretion in Jcl:Sprague-Dawley rat at 1 mg/kg, iv administered 3 mins before histamine challenge measured after 3 hrs relative to control; format: functional; conditions: Stomach; outline: as §1
[4] = Inhibition of Na+/K+ ATPase in pig cerebral cortex; format: tissue-based, Sus scrofa
Outline: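 Otherwise run as the gastric H+,K+-ATPase assay: compound preincubation at 37 C for 30 min, ATP-started reaction, malachite green phosphate read-out at 620 nm.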

[5] = tested on: Canis familiaris; test: Inhibition of histamine-stimulated gastric acid secretion in heidenhain pouch dog at 1 mg/kg, po prestimulated with histamine 1 day before compound treatment and 1, 3, 6 and 24 hrs post compound treatment measured every 30 mins for 3 times; format: functional, organism-based; parameters: dose 1 mg/kg; conditions: Canis lupus familiaris, Stomach
Outline: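 Dogs dosed orally in a blinded design (0.2 mL/kg), with vehicle controls. Histamine 2HCl injected sc. Pouch gastric juice collected as three consecutive 30 min periods after each histamine dose. Volume measured, and acid titrated to pH 7.0 with 0.1 mol/L NaOH. Total 90 min acid output at each time expressed as % of pre-dosing value.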

[6] = tested on: Canis familiaris; test: Inhibition of histamine-stimulated gastric acid secretion in heidenhain pouch dog at 1 mg/kg, po prestimulated with histamine 1 day before compound treatment and 1, 3, 6 and 24 hrs post compound treatment measured after 24 hrs; format: functional, organism-based; parameters: dose 1 mg/kg; conditions: Canis lupus familiaris, Stomach
Outline: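 Heidenhain pouch dogs dosed orally (0.2 mL/kg), blinded. Histamine 2HCl given sc 1 day before and at 1, 3, 6 and 24 h post-dose. Pouch juice collected over three consecutive 30 min periods and titrated to pH 7.0 with 0.1 mol/L NaOH. 90 min acid output expressed as % of the pre-dosing value.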

[7] = species: Sus scrofa; test: Reversible inhibition of H+/K+ATPase in pig gastric microsomes assessed as liberation of inorganic phosphate from ATP hydrolysis at 0.1 uM incubated for 20 mins measured after compound washout; conditions: Stomach, Microsome
Outline: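 Gastric microsomes incubated with compound (1% DMSO final) at 37 C for 30 min in 50 mmol/L HEPES-Tris pH 6.5, 5 mmol/L MgCl2, 10 mmol/L KCl. Activity measured on an aliquot and on the remainder after washout (30 kDa ultrafiltration, resuspended compound-free). Reaction started with 2 mmol/L ATP, run at 37 C for 20 min; malachite green phosphate read-out; % of 1% DMSO vehicle, n = 2.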

[8] = species: Sus scrofa; test: Competitive inhibition of H+/K+ATPase in pig gastric microsomes by Lineweaver-Burk plot analysis; conditions: Stomach, Microsome

SMILES: CNCc1cc(-c2ccccc2)n(S(C)(=O)=O)c1
- IC50 [1]: > 10000 nM
- inhibition in vivo at 10 mg/kg [2]: 27%

SMILES: CCNCc1cc(-c2ccc3c(c2)OCO3)n(S(=O)(=O)c2ccc(C)cc2)c1
- IC50 [1]: 540 nM
- inhibition in vivo at 10 mg/kg [2]: 39%

SMILES: CNCc1cc(-c2ccccc2)n(S(=O)(=O)c2ccccc2)c1
- IC50 [1]: 9.4 nM
- inhibition in vivo at 1 mg/kg [3]: 96%
- IC50 [4]: > 10000 nM

SMILES: CN(C)Cc1cc(-c2ccccc2)n(S(=O)(=O)c2ccc(C(F)(F)F)cc2)c1
- IC50 [1]: 710 nM
- inhibition in vivo at 10 mg/kg [2]: 59%

SMILES: CNCc1cc(C2CC2)n(S(=O)(=O)c2ccccc2)c1
- IC50 [1]: 1500 nM

SMILES: CCCCS(=O)(=O)n1cc(CNC)cc1-c1ccccc1
- IC50 [1]: 830 nM

SMILES: CCNCc1cc(-c2ccccc2)n(S(=O)(=O)c2ccc(C)cc2)c1
- IC50 [1]: 650 nM
- inhibition in vivo at 10 mg/kg [2]: 53%

SMILES: CNCc1cc(-c2ccccc2)n(S(=O)(=O)c2ccccc2)c1C
- IC50 [1]: 25 nM
- inhibition in vivo at 1 mg/kg [3]: 77%
- IC50 [4]: > 10000 nM

SMILES: Cc1ccc(S(=O)(=O)n2cc(C(N)=O)cc2-c2ccccc2)cc1
- IC50 [1]: > 10000 nM

SMILES: CNCc1cc(-c2ccccc2)n(S(=O)(=O)c2ccc(C(F)(F)F)cc2)c1
- IC50 [1]: 110 nM
- inhibition in vivo at 1 mg/kg [3]: 73%

SMILES: CNCc1cc(-c2ccccc2)n(S(=O)(=O)c2ccccc2)c1Cl
- IC50 [1]: 40 nM
- inhibition in vivo at 1 mg/kg [3]: 49%
- IC50 [4]: > 10000 nM

SMILES: CCCCc1cc(CNC)cn1S(=O)(=O)c1ccccc1
- IC50 [1]: 250 nM
- inhibition in vivo at 1 mg/kg [3]: -8%

SMILES: COCc1cc(-c2ccccc2)n(S(=O)(=O)c2ccc(C)cc2)c1
- IC50 [1]: > 10000 nM
- inhibition in vivo at 10 mg/kg [2]: -3%

SMILES: CNCc1cc(-c2ccccc2)n(C(=O)c2ccccc2)c1
- IC50 [1]: > 10000 nM

SMILES: Cc1ccc(S(=O)(=O)n2cc(CN)cc2-c2ccccc2)cc1
- IC50 [1]: 860 nM

SMILES: CNCc1cc(-c2ccccc2)n(S(=O)(=O)c2ccc(OC)cc2)c1
- inhibition [5]: Active
- IC50 [1]: 30 nM
- inhibition [6]: Active
- inhibition in vivo at 1 mg/kg [3]: 95%
- IC50 [4]: > 10000 nM

SMILES: CNC(C)c1cc(-c2ccccc2)n(S(=O)(=O)c2ccc(C(F)(F)F)cc2)c1 (stereo unspecified)
- IC50 [1]: 2300 nM
- inhibition in vivo at 1 mg/kg [3]: -4%

SMILES: CNCc1cc(-c2ccccc2)n(S(=O)(=O)c2ccc(C)cc2)c1
- IC50 [1]: 55 nM
- inhibition in vivo at 1 mg/kg [3]: 66%
- inhibition [7]: Active
- IC50 [4]: > 10000 nM
- inhibition [8]: Active

SMILES: CNCc1cn(S(=O)(=O)c2ccccc2)c(-c2ccccc2)c1C
- IC50 [1]: 29 nM
- inhibition in vivo at 1 mg/kg [3]: 95%
- IC50 [4]: > 10000 nM

SMILES: Cc1c(OCC(F)(F)F)ccnc1C[S+]([O-])c1nc2ccccc2[nH]1 (stereo unspecified)
- inhibition [5]: Active

SMILES: CNCc1cc(-c2ccccc2)n(Cc2ccccc2)c1
- IC50 [1]: 510 nM
- inhibition in vivo at 10 mg/kg [2]: 84%
